Results on four compounds are retold here after ChEMBL document CHEMBL4350958, “Rational Design of Short Peptide Variants by Using Kunitzin-RE, an Amphibian-Derived Bioactivity Peptide, for Acquired Potent Broad-Spectrum Antimicrobial and Improved Therapeutic Potential of Commensalism Coinfection of Pathogens” (J Med Chem, 2019).

The subject of series [1] is Escherichia coli. In words: Antibacterial activity against Escherichia coli ATCC 25922 assessed as ratio of MIC95 in presence of NaCl to in absence of NaCl. Format: functional.
The subject of series [2] is Escherichia coli. In words: Induction of cytoplasmic membrane depolarization in Escherichia coli ATCC 25922 at MIC up to 3000 secs by DiSC3-5 dye-based fluorescence spectrophotometric method. Format: organism-based. In short, it runs like this: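 Mid-log E. coli ATCC 25922 (OD600 0.05) equilibrated with 0.4 μM DiSC3-5 and 100 mM K+ in 5 mM HEPES pH 7.4 with 20 mM glucose until fluorescence was stably quenched. Peptide then added in a 1-cm cuvette, and fluorescence (ex 622/em 670 nm) followed from 0 to 3000 s. Triplicate independent runs.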

Another series relates to Pseudomonas aeruginosa. In words: Antibacterial activity against gentamicin-resistant Pseudomonas aeruginosa ATCC 27853 measured after 24 hrs. Format: functional, organism-based. In short, it runs like this:
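Broth microdilution modified from NCCLS. Mid-log bacteria at (0.5–1) × 10^5 CFU mL−1 in MHB, mixed with peptides serially diluted in 0.2% BSA. Incubated 24 h at 37 °C, read at A492. MIC taken as lowest concentration giving 95% growth inhibition. At least three independent experiments, each with three technical replicates.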

Series [3] deals with Candida albicans. In words: Antifungal activity against Candida albicans cgmcc2.2086 infected in C57BL/6 mouse model of keratitis assessed as reduction in clinical score at 1 to 5 mg/ml administered as topical eye drop every 5 mins for first 4 hrs and every 30 mins for next 7 hrs measured post-last dose. Format: functional, organism-based.
Series [4] has as its system Candida albicans. In words: Antifungal activity against Candida albicans cgmcc2.2086 infected in C57BL/6 mouse model of keratitis assessed as appearance of transparent corneas at 1 to 5 mg/ml administered as topical eye drop every 5 mins for first 4 hrs and every 30 mins for next 7 hrs measured post-last dose. The format is functional, organism-based.
Series [5] deals with Candida albicans. In words: Antifungal activity against Candida albicans cgmcc2.2086 infected in C57BL/6 mouse model of keratitis assessed as reduction in fungal colonies in eyeballs at 5 mg/ml administered as topical eye drop every 5 mins for first 4 hrs and every 30 mins for next 7 hrs measured post-last dose by agar plate method relative to control. The arrangement: scale not given: the % may be the effect or the level left. Format: functional.

For series [6], the system named is Staphylococcus aureus. In words: Disruption of plasma membrane integrity in Staphylococcus aureus ATCC 29213 at MBC measured after 30 mins using FITC-labeled compound by propidium iodide staining-based microscopic analysis. The format is organism-based. In outline: (§1)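 E. coli ATCC 25922 or S. aureus ATCC 29213 (OD600 0.2) incubated with FITC-labeled peptide at 1×MBC, 37 °C, 30 min. Cells washed, resuspended with PI (10 μg/mL) in PBS, smeared and imaged by superresolution microscopy using 488 and 535 nm filters for FITC and PI. Peptide-free cells served as controls. Three independent scans.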

Series [7] relates to Escherichia coli. In words: Drug uptake in plasma membrane of Escherichia coli ATCC 25922 at MBC measured after 30 mins using FITC-labeled compound by microscopic analysis. Format: ADME, organism-based. The following applies: in vivo, 0.5 h. In outline:
as §1

Series [8] relates to Escherichia coli. In words: Induction of cytoplasmic membrane depolarization in Escherichia coli ATCC 25922 assessed as fluorescence intensity at 4 uM up to 3000 secs by DiSC3-5 dye-based fluorescence spectrophotometric method. In short, it runs like this: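 Mid-log E. coli ATCC 25922 (OD600 0.05) loaded with 0.4 μM DiSC3-5 and 100 mM K+ in 5 mM HEPES pH 7.4 with 20 mM glucose until fluorescence stabilized. Peptide added in a 1-cm cuvette and fluorescence (ex 622, em 670 nm) recorded 0–3000 s. Triplicate, three biological replicates.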

The subject of series [9] is Escherichia coli. In words: Induction of morphological changes in Escherichia coli ATCC 25922 assessed as membrane creping at MBD measured after 1 hr by scanning electron microscopic analysis. Format: functional, organism-based.
For series [10], the system named is Escherichia coli. In words: Induction of morphological changes in Escherichia coli ATCC 25922 assessed as hole formation at MBD measured after 1 hr by scanning electron microscopic analysis. Format: functional, organism-based.
Series [11] relates to Escherichia coli. In words: Induction of morphological changes in Escherichia coli ATCC 25922 assessed as cell content leakage at MBD measured after 1 hr by scanning electron microscopic analysis. The format is functional, organism-based.
Series [12] relates to Staphylococcus aureus. In words: Induction of morphological changes in Staphylococcus aureus ATCC 29213 at MBD measured after 1 hr by atomic force microscopic analysis. The format is functional, organism-based.
Series [13] deals with Staphylococcus aureus. In words: Induction of morphological changes in Staphylococcus aureus ATCC 29213 assessed as hole formation at MBD measured after 1 hr by atomic force microscopic analysis. Format: functional, organism-based.
Series [14] deals with Staphylococcus aureus. In words: Induction of morphological changes in Staphylococcus aureus ATCC 29213 assessed as cell content leakage at MBD measured after 1 hr by atomic force microscopic analysis. The format is functional, organism-based.
Series [15] relates to Escherichia coli. In words: Induction of morphological changes in Escherichia coli ATCC 25922 assessed as pore formation at MBD measured after 1 hr by transmission electron microscopic analysis. The format is functional, organism-based.
Series [16] deals with Escherichia coli. In words: Induction of morphological changes in Escherichia coli ATCC 25922 assessed as appearance of visible sparse cytoplasmic distribution at MBD measured after 1 hr by transmission electron microscopic analysis. Format: functional, organism-based.
The test system of series [17] is Staphylococcus aureus. In words: Induction of morphological changes in Staphylococcus aureus ATCC 29213 assessed as […] at MBD measured after 1 hr by transmission electron microscopic analysis. Format: functional, organism-based.
Series [18] relates to Staphylococcus aureus. In words: Induction of morphological changes in Staphylococcus aureus ATCC 29213 assessed as appearance of intracellular empty areas at MBD measured after 1 hr by transmission electron microscopic analysis. Format: functional, organism-based.
Series [19] has as its system Escherichia coli. In words: Bactericidal activity against Escherichia coli ATCC 25922 assessed as reduction in bacterial growth at MBC by time-kill assay. The format is functional, organism-based. In outline: (§2)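 Time-kill assay. E. coli ATCC 25922, S. aureus ATCC 29213 or C. albicans cgmcc 2.2086 at a final 0.5-1×10^5 CFU mL-1 treated at 1×MBC/MFC. Aliquots collected at different times to calculate survival, with an untreated control. Mean of three independent experiments, each with three technical replicates.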

Series [20] deals with Staphylococcus aureus. In words: Bactericidal activity against Staphylococcus aureus ATCC 29213 assessed as reduction in bacterial growth at MBC by time-kill assay. The format is functional, organism-based. In short, it runs like this:
as §2

Series [21] concerns Candida albicans. In words: Fungicidal activity against Candida albicans cgmcc2.2086 assessed as reduction in bacterial growth at MFC by time-kill assay. Format: functional, organism-based. In short, it runs like this:
as §2

Another series relates to Lipid bilayer. In words: Induction of membrane disruption in PC/CL large unilamellar vesicles assessed as calcein-entrapped liposome leakage at 1 uM after 15 mins by spectrofluorophotometric assay relative to control. The following applies: artificial membrane, 0.25 h.
Series [22] deals with Escherichia coli. In words: Induction of outer membrane permeabilization in Escherichia coli ATCC 25922 at 1 to 64 uM by NPN-dye based assay. The format is organism-based. In outline:
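Mid-log E. coli ATCC 25922 (OD600 0.2) with 10 μM NPN in 5 mM HEPES pH 7.4 with 5 mM glucose for 30 min, background subtracted (ex 350, em 420 nm). Mixed with equal volume of peptide (1 to 64 μM) and fluorescence followed to plateau. Uptake normalised to 10 μg/mL polymyxin B. Three independent experiments, each with three technical replicates.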

Calls of active or inactive are those of the source. The calls are words filed in the database; no cut-off is given here. Where a SMILES comes first, the peptide text is derived from it.

In the case of H-AARRILRWIFR-NH2, in the series with Escherichia coli [1], the Ratio is 16.

As for `CC[C@H](C)[C@H](NC(=O)[C@H](CCCCN)NC(=O)[C@H](C)NC(=O)[C@H](C)N)C(=O)N[C@H](C(=O)N[C@@H](CC(C)C)C(=O)N[C@@H](CC(N)=O)C(=O)N1CCC[C@H]1C(=O)N[C@@H](CCCCN)C(=O)N[C@@H](Cc1ccccc1)C(=O)N[C@@H](CCCNC(=N)N)C(=O)N[C@@H](CS)C(=O)N[C@@H](CCCCN)C(=O)N[C@@H](C)C(=O)N[C@@H](C)C(=O)N[C@@H](Cc1ccccc1)C(=O)N[C@@H](CS)C(N)=O)[C@@H](C)CC` (H-AAKIILNPKFRCKAAFC-NH2), the result with Escherichia coli [2] was Active.

For H-AARIILRWRFR-NH2, the result in the series on Pseudomonas aeruginosa, in the series on Candida albicans [3], in the series with Candida albicans [4], with Staphylococcus aureus [6], with Escherichia coli [9] and in the series on Escherichia coli [10] was Active. Further, the result with Escherichia coli [11], with Staphylococcus aureus [12], in the series with Staphylococcus aureus [13], in the series on Staphylococcus aureus [14], in the series on Escherichia coli [15] and in the series with Escherichia coli [16] was Active. For the same compound, the outcome in the series on Staphylococcus aureus [17] and in the series with Staphylococcus aureus [18] was Active. Further, the Activity result in the series on Candida albicans [5] is “<=80%”. In addition, the Drug uptake entry with Escherichia coli [7] is “Active”. The Flu intensity in the series on Escherichia coli [8] is 3000 a.u.

With `CC[C@H](C)[C@H](NC(=O)CN)C(=O)NCC(=O)N[C@@H](C)C(=O)N[C@H](C(=O)N[C@@H](CC(C)C)C(=O)N[C@@H](CCCCN)C(=O)N[C@H](C(=O)N[C@@H](CC(C)C)C(=O)N[C@H](C(=O)N[C@H](C(=O)NCC(=O)N[C@@H](CC(C)C)C(=O)N1CCC[C@H]1C(=O)N[C@@H](C)C(=O)N[C@@H](CC(C)C)C(=O)N[C@H](C(=O)N[C@@H](CO)C(=O)N[C@@H](Cc1c[nH]c2ccccc12)C(=O)N[C@H](C(=O)N[C@@H](CCCCN)C(=O)N[C@@H](CCCNC(=N)N)C(=O)N[C@@H](CCCCN)C(=O)N[C@@H](CCCNC(=N)N)C(=O)N[C@@H](CCC(N)=O)C(=O)N[C@@H](CCC(N)=O)C(N)=O)[C@@H](C)CC)[C@@H](C)CC)[C@@H](C)O)[C@@H](C)O)C(C)C)C(C)C` [MELITTIN], the outcome with Escherichia coli [19], in the series with Staphylococcus aureus [20], in the series on Candida albicans [21] and in the series on Escherichia coli [22] was Active. Moreover, in the series with Lipid bilayer, the Activity is above 85%.
